In ChEMBL document CHEMBL3875165, “Novel broad-spectrum and long-acting parenteral cephalosporins having an acyl cyanamide moiety at the C-3 terminal: Synthesis and structure-activity relationships” (Eur J Med Chem, 2016):

Experiments:
[1] = tested on: Escherichia coli; assay: Antibacterial activity against Escherichia coli NIHJ JC-2 after 20 hrs by agar dilution method; format: functional; details: NIHJ JC-2, 20 h
Outline: (§1)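 Agar dilution MIC on Sensitivity Disk Agar-N with 2-fold serial drug dilutions. Overnight Mueller Hinton broth cultures were diluted to about 10^6 CFU/mL, and 1 µL spots were applied. Plates were incubated 20 h at 37 °C before scoring.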

[2] = AUC (0 to infinity) in mouse at 20 mg/kg, iv administered as bolus dose by band-culture bioassay; details: in vivo
[3] = tested on: Haemophilus influenzae; assay: Antibacterial activity against beta-lactamase non-producing penicillin-resistant Haemophilus influenzae SR24106 after 20 hrs by agar dilution method; format: functional; details: SR24106, 20 h
Outline: (§2)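 Agar dilution on Sensitivity Disk Agar-N. Overnight Mueller Hinton broth cultures were diluted to about 10^6 CFU/mL, and 1 µL spots were placed on agar plates holding 2-fold serial dilutions of antibiotic. Plates were incubated 20 h at 37 °C and then MICs were scored.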

[4] = tested on: Moraxella catarrhalis; assay: Antibacterial activity against Moraxella catarrhalis SR24290 after 20 hrs by agar dilution method; format: functional; details: SR24290, 20 h; outline: as §1
[5] = Half life in mouse at 20 mg/kg, iv administered as bolus dose by band-culture bioassay; details: in vivo
[6] = tested on: Streptococcus pneumoniae; assay: Antibacterial activity against penicillin-resistant Streptococcus pneumoniae SR16750 after 20 hrs by agar dilution method; format: functional; details: SR16750, 20 h; outline: as §2
[7] = Total clearance in mouse at 20 mg/kg, iv administered as bolus dose by band-culture bioassay; details: in vivo
[8] = tested on: Haemophilus influenzae; assay: Antibacterial activity against beta-lactamase non-producing penicillin-resistant Haemophilus influenzae SR11435 after 20 hrs by agar dilution method; format: functional; details: SR11435, 20 h; outline: as §2
[9] = Protein binding in ICR mouse plasma after 30 mins by ultra-filtration method; format: ADME, cell-free; details: read-out: PPB (converted)
Outline: (§3)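 Mouse or monkey plasma was adjusted to pH 7 with CO2 and spiked with compound to a final 10 µg/ml. It was incubated 30 min at 37 °C, then ultrafiltered by centrifugation at 3200 rpm for 30 min at 25 °C. Free drug in the filtrate was measured by bioassay to give the bound fraction.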

[10] = tested on: Staphylococcus aureus; assay: Antibacterial activity against Staphylococcus aureus SMITH after 20 hrs by agar dilution method; format: functional; outline: as §1
[11] = tested on: Streptococcus pneumoniae; assay: Antibacterial activity against penicillin-resistant Streptococcus pneumoniae SR16675 after 20 hrs by agar dilution method; format: functional; details: SR16675, 20 h; outline: as §2
[12] = AUC (0 to infinity) in monkey at 20 mg/kg, iv administered as bolus dose by HPLC method; format: ADME, organism-based, Macaca mulatta; design: dose 20 mg/kg, time infinity, route intravenous; details: rhesus monkey, in vivo
Outline: (§4)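 Three monkeys per group received a single iv bolus of 20 mg/kg (1 mL/kg). Plasma levels were measured by HPLC. AUC0-∞, CLtot and T1/2 came from a 2-compartment fit.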

[13] = Total clearance in monkey at 20 mg/kg, iv administered as bolus dose by HPLC method; format: ADME, organism-based, Macaca mulatta; details: rhesus monkey, in vivo; outline: as §4
[14] = Protein binding in cynomolgus monkey plasma after 30 mins by ultra-filtration method; format: ADME, cell-free, Macaca fascicularis; details: read-out: PPB (converted); outline: as §3
[15] = Half life in monkey at 20 mg/kg, iv administered as bolus dose by HPLC method; format: ADME, organism-based, Macaca mulatta; details: rhesus monkey, in vivo; outline: as §4

SMILES	MIC [1] [µg/mL]	AUC(0-inf) [2] [ng·h/mL]	MIC [3] [µg/mL]	MIC [4] [µg/mL]	half-life [5] [h]	MIC [6] [µg/mL]	clearance [7] [mL/min/kg]	MIC [8] [µg/mL]	fraction unbound at 0.5 h [9]	MIC [10] [µg/mL]	MIC [11] [µg/mL]	AUC [12] [ng·h/mL]	clearance [13] [mL/min/kg]	fraction unbound at 0.5 h [14]	half-life [15] [h]
CCO/N=C(\C(=O)N[C@@H]1C(=O)N2C(C(=O)[O-])=C(C[n+]3ccc(-c4cc(/C([O-])=N/C#N)[nH]n4)cc3)CS[C@H]12)c1nc(N)sc1Cl.[Na+]	2	41500	2	0.125	0.59	0.25	8	0.25	0.43	1	0.125	–	–	–	–
CCO/N=C(\C(=O)N[C@@H]1C(=O)N2C(C(=O)[O-])=C(/C=C/C[n+]3cccc4[nH]c(/C([O-])=N/C#N)cc43)CS[C@H]12)c1csc(N)n1.[Na+]	0.125	23600	0.125	1	0.73	0.5	14.1	0.031	0.64	0.5	0.25	9800	1.74	0.4	2.03
CCO/N=C(\C(=O)N[C@@H]1C(=O)N2C(C(=O)[O-])=C(/C=C/C[n+]3cccc4cc(/C([O-])=N/C#N)ccc43)CS[C@H]12)c1csc(N)n1.[Na+]	0.125	12900	0.125	0.5	0.95	0.5	25.7	0.031	0.9	0.25	0.25	8200	2.08	0.63	1.74
CCO/N=C(\C(=O)N[C@@H]1C(=O)N2C(C(=O)[O-])=C(/C=C/C[n+]3ccc(-c4c[nH]c(/C([O-])=N/C#N)c4)cc3)CS[C@H]12)c1csc(N)n1.[Na+]	0.125	17600	0.125	8	0.93	0.25	18.9	0.063	0.75	0.25	0.125	20200	0.84	0.3	4.25
CCO/N=C(\C(=O)N[C@@H]1C(=O)N2C(C(=O)[O-])=C(/C=C/C[n+]3ccc(-c4cc(/C([O-])=N/C#N)[nH]n4)cc3)CS[C@H]12)c1csc(N)n1.[Na+]	0.125	17400	0.125	2	1.03	0.25	19.2	0.063	0.75	0.25	0.125	35400	0.48	0.27	4.43
CCO/N=C(\C(=O)N[C@@H]1C(=O)N2C(C(=O)[O-])=C(/C=C/C[n+]3ccc4[nH]c(/C([O-])=N/C#N)cc4c3)CS[C@H]12)c1csc(N)n1.[Na+]	0.25	30400	0.125	4	0.63	0.5	10.9	0.063	0.73	0.5	0.25	20900	0.8	0.33	3.35
CCO/N=C(\C(=O)N[C@@H]1C(=O)N2C(C(=O)[O-])=C(/C=C/C[n+]3ccc(-c4cc(/C([O-])=N/C#N)on4)cc3)CS[C@H]12)c1csc(N)n1.[Na+]	0.125	14800	0.125	0.5	0.85	0.25	22.6	0.063	0.78	0.5	0.25	59800	0.29	0.06	5.14
CCO/N=C(\C(=O)N[C@@H]1C(=O)N2C(C(=O)[O-])=C(C[n+]3ccc(-c4cc(/C([O-])=N/C#N)[nH]n4)cc3)CS[C@H]12)c1csc(N)n1.[Na+] (stereo in doubt)	0.5	10800	0.25	0.5	1.14	0.5	30.8	0.063	0.77	1	0.25	–	–	–	–
